In assay [1] the test system is BT-549. As to the kind of experiment: Cell cycle arrest in human BT549 cells assessed as accumulation of cells at S phase at 8 uM after 24 hrs by propidium iodide staining-based flow cytometric analysis (reference value: 25.84%). In kind it is functional.
The subject of assay [2] is BT-549. As to the kind of experiment: Cytotoxicity against human BT549 cells after 72 hrs by MTT assay. Format: functional, cell-based. Particulars: BT-549, 72 h. An outline of the steps: (§1)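 Lines kept in RPMI-1640 with 10% FBS. Cells were seeded at 2×10³ per well and allowed to attach for 24 h at 37 °C. Medium was then replaced with medium holding serial dilutions from 100 mM DMSO stocks, with 0.1% DMSO as negative control, for 72 h at 37 °C. […] IC50 was fitted from the concentration series as the mean ± SD of three independent experiments run in duplicate.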
In general terms: Tetrazolium assays rely on reduction of a dye to a coloured formazan, in cell work by metabolically active cells.

The subject of the next assay is MCF7. The assay is described as follows: Cytotoxicity against human MCF7 cells after 72 hrs by MTT assay. In kind it is functional, cell-based. The settings on record: MCF7, 72 h. In outline:
as §1

The subject of a further assay is MDA-MB-231. The assay is described as follows: Cytotoxicity against human MDA-MB-231 cells after 72 hrs by MTT assay. Format: functional, cell-based. Particulars: MDA-MB-231, 72 h. In outline:
as §1

Assay [3] concerns BT-549. As to the kind of experiment: Cell cycle arrest in human BT549 cells assessed as accumulation of cells at G2/M phase at 8 uM after 24 hrs by propidium iodide staining-based flow cytometric analysis (reference value: 8.88%). Format: functional. In general terms: Flow cytometry measures light scatter and fluorescence of single cells or particles in a stream.
Another assay deals with Hs-578T. As to the kind of experiment: Cytotoxicity against human Hs578T cells after 72 hrs by MTT assay. Format: functional, cell-based. An outline of the steps:
as §1

A further assay relates to MDA-MB-468. As to the kind of experiment: Cytotoxicity against human MDA-MB-468 cells after 72 hrs by MTT assay. Format: functional, cell-based. The settings on record: MDA-MB-468, 72 h. An outline of the steps:
as §1

In another assay the test system is T47D. As to the kind of experiment: Cytotoxicity against human T47D cells after 72 hrs by MTT assay. Format: functional, cell-based. An outline of the steps:
as §1

The subject of assay [4] is BT-549. As to the kind of experiment: Cell cycle arrest in human BT549 cells assessed as accumulation of cells at G0/G1 phase at 8 uM after 24 hrs by propidium iodide staining-based flow cytometric analysis (reference value: 65.28%). In kind it is functional.
The subject of assay [5] is BT-549. As to the kind of experiment: Cell cycle arrest in human BT549 cells assessed as accumulation of cells at S phase at 2 uM after 24 hrs by propidium iodide staining-based flow cytometric analysis (reference value: 25.84%). Format: functional.
Assay [6] concerns the target T1, Tubulin alpha (Homo sapiens) (UniProt P0DPH7+P68366+Q71U36+P68363+Q9BQE3+Q6PEY2+A6NHL2+Q9NY65). As to the kind of experiment: Disruption of alpha-tubulin in human BT549 cells assessed as formation of cellular rounding at 10 uM after 6 hrs by FITC/DAPI staining-based confocal microscopic analysis. In kind it is cell-based. An outline of the steps:
(§2)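 BT549 cells (2×10⁴ per well) were attached overnight on glass coverslips, then exposed to 10 or 20 µM, or to 0.1% DMSO, for 6 h. Cells were fixed in 4% paraformaldehyde, permeabilized with 0.1% Triton X-100 and blocked in 5% BSA for 60 min. Primary antibodies were α-tubulin mouse and β-tubulin rabbit monoclonals, applied overnight at 4 °C. Secondaries were FITC anti-mouse and Alexa Fluor 555 anti-rabbit, with DAPI for nuclei, and cells were imaged by laser scanning confocal microscopy.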

A further assay concerns the target Tubulin (Sus scrofa, UniProt P02554+P02550). The assay is described as follows: Inhibition of pig brain tubulin polymerization by spectrophotometric analysis.
Assay [7] addresses T2, Tubulin beta (Homo sapiens) (UniProt P68371+Q9H4B7+Q13509+P04350+Q3ZCM7+P07437+Q13885+Q9BVA1+Q9BUF5+A6NNZ2). As to the kind of experiment: Disruption of beta-tubulin in human BT549 cells assessed as formation of cellular rounding at 10 uM after 6 hrs by FITC/DAPI staining-based confocal microscopic analysis. In kind it is cell-based. An outline of the steps: as §2
Assay [8] relates to BT-549. The assay is described as follows: Cell cycle arrest in human BT549 cells assessed as accumulation of cells at S phase at 4 uM after 24 hrs by propidium iodide staining-based flow cytometric analysis (reference value: 25.84%). Format: functional.
For assay [9], the target named is T1, Tubulin alpha (Homo sapiens). The assay is described as follows: Disruption of alpha-tubulin in human BT549 cells assessed as round cell shape at 20 uM after 6 hrs by FITC/DAPI staining-based confocal microscopic analysis. In outline:
as §2

The test system of assay [10] is BT-549. The assay is described as follows: Cell cycle arrest in human BT549 cells assessed as accumulation of cells at G0/G1 phase at 2 uM after 24 hrs by propidium iodide staining-based flow cytometric analysis (reference value: 65.28%). In kind it is functional.
The target in assay [11] is T2, Tubulin beta (Homo sapiens). The assay is described as follows: Disruption of beta-tubulin in human BT549 cells assessed as wrapped microtubule at 20 uM after 6 hrs by DAPI staining-based confocal microscopic analysis.
For assay [12], the system named is BT-549. The assay is described as follows: Cell cycle arrest in human BT549 cells after 24 hrs by propidium iodide staining-based flow cytometric analysis. Format: functional.
Assay [13] deals with BT-549. The assay is described as follows: Cell cycle arrest in human BT549 cells assessed as accumulation of cells at G2/M phase at 4 uM after 24 hrs by propidium iodide staining-based flow cytometric analysis (reference value: 8.88%). Format: functional.
For assay [14], the target named is T1, Tubulin alpha (Homo sapiens). As to the kind of experiment: Disruption of alpha-tubulin in human BT549 cells at 10 uM after 6 hrs by FITC/DAPI staining-based confocal microscopic analysis. In kind it is cell-based. An outline of the steps: as §2
Assay [15] concerns BT-549. As to the kind of experiment: Cell cycle arrest in human BT549 cells assessed as accumulation of cells at G2/M phase at 2 uM after 24 hrs by propidium iodide staining-based flow cytometric analysis (reference value: 8.88%). Format: functional.
Assay [16] concerns the target T2, Tubulin beta (Homo sapiens). The assay is described as follows: Disruption of beta-tubulin in human BT549 cells assessed as round cell shape at 20 uM after 6 hrs by FITC/DAPI staining-based confocal microscopic analysis. In outline: as §2
The subject of assay [17] is BT-549. The assay is described as follows: Cell cycle arrest in human BT549 cells assessed as accumulation of cells at G0/G1 phase at 4 uM after 24 hrs by propidium iodide staining-based flow cytometric analysis (reference value: 65.28%). In kind it is functional.
The target of assay [18] is T1, Tubulin alpha (Homo sapiens). The assay is described as follows: Disruption of alpha-tubulin in human BT549 cells assessed as loss of cellular structure at 10 uM after 6 hrs by FITC/DAPI staining-based confocal microscopic analysis. Format: cell-based. An outline of the steps: as §2
In assay [19] the target is T2, Tubulin beta (Homo sapiens). As to the kind of experiment: Disruption of beta-tubulin in human BT549 cells assessed as short microtubule at 20 uM after 6 hrs by FITC/DAPI staining-based confocal microscopic analysis. Format: cell-based. An outline of the steps: as §2
Assay [20] concerns the target T1, Tubulin alpha (Homo sapiens). As to the kind of experiment: Disruption of alpha-tubulin in human BT549 cells assessed as wrapped microtubule at 20 uM after 6 hrs by FITC/DAPI staining-based confocal microscopic analysis. Format: cell-based. An outline of the steps: as §2
Another assay concerns the target Tubulin (Sus scrofa) (UniProt P02554+P02550). The assay is described as follows: Inhibition of pig brain tubulin polymerization at 10 uM by spectrophotometric analysis relative to control. An outline of the steps:
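Tubulin polymerization inhibition was measured with compounds at a final concentration of 10 µM.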

Assay [21] deals with T2, Tubulin beta (Homo sapiens). As to the kind of experiment: Disruption of beta-tubulin in human BT549 cells at 10 uM after 6 hrs by FITC/DAPI staining-based confocal microscopic analysis. In kind it is cell-based. In outline:
as §2

In assay [22] the target is T1, Tubulin alpha (Homo sapiens). As to the kind of experiment: Disruption of alpha-tubulin in human BT549 cells assessed as short microtubule at 20 uM after 6 hrs by FITC/DAPI staining-based confocal microscopic analysis. Format: cell-based. In outline:
as §2

Assay [23] deals with T2, Tubulin beta (Homo sapiens). The assay is described as follows: Disruption of beta-tubulin in human BT549 cells assessed as loss of cellular structure at 10 uM after 6 hrs by FITC/DAPI staining-based confocal microscopic analysis. In kind it is cell-based. In outline:
as §2

Structures are written as SMILES. pIC50: −log10 of the molar value. The source made the active and inactive calls. The rule behind the calls is not given here. Where only a bound is given, the exact number is not on record here.

Tubulin (Sus scrofa), sequence (P02550 whole entry, looked up): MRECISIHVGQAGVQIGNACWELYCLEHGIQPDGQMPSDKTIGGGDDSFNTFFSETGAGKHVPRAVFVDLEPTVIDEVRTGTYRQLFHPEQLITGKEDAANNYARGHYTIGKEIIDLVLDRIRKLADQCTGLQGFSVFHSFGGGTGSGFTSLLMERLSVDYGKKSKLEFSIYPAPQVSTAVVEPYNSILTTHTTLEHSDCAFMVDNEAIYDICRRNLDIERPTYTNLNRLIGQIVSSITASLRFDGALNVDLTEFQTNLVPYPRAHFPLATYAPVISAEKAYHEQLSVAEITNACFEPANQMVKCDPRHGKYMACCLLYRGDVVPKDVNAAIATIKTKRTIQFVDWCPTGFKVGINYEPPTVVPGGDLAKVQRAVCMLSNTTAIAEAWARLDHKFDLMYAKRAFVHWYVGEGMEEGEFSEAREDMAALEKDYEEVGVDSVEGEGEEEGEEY
Tubulin (Sus scrofa), sequence (P02554 whole entry, looked up): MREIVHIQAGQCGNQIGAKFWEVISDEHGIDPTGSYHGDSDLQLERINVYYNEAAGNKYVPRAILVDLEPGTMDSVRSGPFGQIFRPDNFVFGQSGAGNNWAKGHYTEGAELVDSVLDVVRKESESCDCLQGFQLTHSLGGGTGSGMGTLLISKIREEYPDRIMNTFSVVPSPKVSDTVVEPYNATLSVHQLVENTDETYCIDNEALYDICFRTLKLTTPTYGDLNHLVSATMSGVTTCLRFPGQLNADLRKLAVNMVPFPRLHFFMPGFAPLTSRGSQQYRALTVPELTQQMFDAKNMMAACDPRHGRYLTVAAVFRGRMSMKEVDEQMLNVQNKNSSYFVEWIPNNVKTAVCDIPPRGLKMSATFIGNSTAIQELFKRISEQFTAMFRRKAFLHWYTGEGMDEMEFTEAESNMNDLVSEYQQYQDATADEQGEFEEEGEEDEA

For orientation: pIC50 means the IC50 on a negative log10 scale, so that one unit is a factor of ten. Read a low pIC50 as a high IC50. Turning to `COc1ccc(/C=C\c2cc(OC)c(OC)c(OC)c2)cc1O` [COMBRETASTATIN A4], the Activity in the assay on BT-549 [1] is recorded as 18.2%; in the assay with BT-549 [3] it was 72.9%; with BT-549 [4] it was 8.9%. In addition, the pIC50 in the assay with BT-549 [2] was 8.77; in the assay with MCF7, 8.52; in the assay with MDA-MB-231, 8.50; with Hs-578T, 8.87; with MDA-MB-468, 8.81; in the assay on T47D, 8.72.
As usually defined, the IC50 is the concentration needed to halve the response being measured. Low values mean inhibition by little substance, high ones a need for much substance. By inhibition is commonly meant the share of the control response that was lost under treatment. The low end stands for a response near the control, the high end for a response far below the control. Consider `COc1cc(C(=O)Nc2c(C(=O)c3ccc(Cl)cc3)[nH]c3cc(Cl)ccc23)cc(OC)c1OC`, for which the Activity with BT-549 [5] was 41.6%; in the assay with BT-549 [1] it was 23.66%; in the assay with BT-549 [8] it was 33.01%; in the assay with BT-549 [10] it was 32.1%; in the assay on BT-549 [3] it was 56.58%; in the assay with BT-549 [12] it was “Dose-dependent effect”. In addition, the Activity was found to be 35.92% in the assay on BT-549 [13], 26.29% with BT-549 [15], 31.07% in the assay on BT-549 [17] and 19.76% with BT-549 [4]. For the same compound, the result in assay [6], in assay [7], in assay [9], in assay [11], in assay [14] and in assay [16] was Active. Further, the outcome in assay [18], in assay [19], in assay [20], in assay [21], in [22] and in assay [23] was Active. At Tubulin, this compound yielded an IC50 of 9500 nM. Further, the negative logarithm of the IC50 (pIC50) in the assay with BT-549 [2] is 5.50; in the assay with MCF7, 4.96; in the assay with MDA-MB-231, 5.19; in the assay on Hs-578T it was below 4.00; with MDA-MB-468 it was 5.10; with T47D, 7.40. Besides, the inhibition at Tubulin (Sus scrofa) stood at 59%.

Source of the values: ChEMBL document CHEMBL4382246, “Synthesis, biological evaluation, and molecular docking investigation of 3-amidoindoles as potent tubulin polymerization inhibitors” (Eur J Med Chem, 2019).
